Assay results: ChEMBL document CHEMBL1134482, “Ether phospholipid-AZT conjugates possessing anti-HIV and antitumor cell activity. Synthesis, conformational analysis, and study of their thermal effects on membrane bilayers” (J Med Chem, 2001)

Assays:
FM3A = experiment: Inhibitory effect of compound on the proliferation of murine mammary carcinoma cells FM3A/0; assay type: functional, cell-based; conditions: Mus musculus
Procedure, shortened: (§1)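 Murine L1210/0, L1210/TK- leukemia cells or FM3A/0 mammary carcinoma cells were incubated with the compound for 2 days at 37 °C. IC50 was the concentration reducing the total number of viable cells by 50%.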

CCRF-CEM [1] = experiment: Concentration required to protect CEM/0 cells against the cytopathicity of HIV-2 by 50%.; assay type: functional, cell-based; conditions: Homo sapiens
Procedure, shortened: (§2)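 CEM cells (wild-type, or TK-deficient for the HIV-2 CEM/TK- line) were infected with HIV-1 or HIV-2. EC50 was taken as the concentration protecting the cells from virus-induced cytopathicity by 50%. Values are averages of at least two separate experiments.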

CCRF-CEM [2] = experiment: Concentration required to protect CEM/0 cells against the cytopathicity of HIV-1 by 50%.; assay type: functional, cell-based; conditions: Homo sapiens; procedure, shortened: as §2
MOLT-4 = experiment: Inhibitory effect of compound on the proliferation of human T-lymphocyte cells Molt4/C8; assay type: functional, cell-based
Procedure, shortened: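 Human Molt4/C8 T-lymphoblast cells were incubated with the compound for 3 days at 37 °C. IC50 was the concentration cutting the total viable cell number by 50%.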

L1210 = experiment: Inhibitory effect of compound on the proliferation of murine leukemia cells L1210/0.; assay type: functional, cell-based; conditions: Mus musculus; procedure, shortened: as §1
L1210/TK- = experiment: Inhibitory effect of compound on the proliferation of murine leukemia cells L1210/TK-; assay type: functional, cell-based; conditions: Mus musculus; procedure, shortened: as §1
CEM-TK(-) = experiment: Concentration required to protect CEM/TK cells against the cytopathicity of HIV-2 by 50%; assay type: functional, cell-based; conditions: Homo sapiens; procedure, shortened: as §2
CCRF-CEM [3] = experiment: Concentration required to reduce CEM/0 cell viability by 50%; assay type: functional; conditions: Homo sapiens
Procedure, shortened: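 Uninfected CEM/0 T-lymphocytes were exposed to the compound. CC50 was the concentration reducing CEM cell viability by 50%. Values are averages of at least two separate experiments.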

EC50 (CCRF-CEM [1])	EC50 (CCRF-CEM [2])	IC50 (MOLT-4)	IC50 (L1210)	IC50 (L1210/TK-)	EC50 (CEM-TK(-))	SMILES	IC50 (FM3A)	CC50 (CCRF-CEM [3])
1 µM	0.58 µM	144 µM	12.5 µM	165 µM	> 50 µM	CCCCCCCCCCCCCCCCOP(=O)(O)OCC1OC(n2cc(C)c(=O)[nH]c2=O)CC1N=[N+]=[N-] (stereo not drawn)	133 µM	161 µM
0.08 µM	0.065 µM	21.4 µM	0.98 µM	33.6 µM	> 10 µM	CCCCCCCCCCCCCCCCOCC(COP(=O)(O)OCC1OC(n2cc(C)c(=O)[nH]c2=O)CC1N=[N+]=[N-])OC (stereo not drawn)	68.4 µM	34.3 µM

SMILES	EC50 (CCRF-CEM [1])	EC50 (CCRF-CEM [2])	IC50 (MOLT-4)	IC50 (L1210)	IC50 (L1210/TK-)	EC50 (CEM-TK(-))	IC50 (FM3A)	CC50 (CCRF-CEM [3])
Cc1cn([C@H]2C[C@H](N=[N+]=[N-])[C@@H](CO)O2)c(=O)[nH]c1=O [ZIDOVUDINE]		0.0064 µM	62.8 µM	6.18 µM	> 500 µM	> 100 µM	203 µM	> 500 µM
